Laboratory results from ChEMBL document CHEMBL1155193, “Acyloxymethyl esterification of nodularin-R and microcystin-LA produces inactive protoxins that become reactivated and produce apoptosis inside intact cells” (J Med Chem, 2009).
Activity calls are given as the source filed them. The calls are words filed in the database; no cut-off is given here. Starred links: 1 amine or outer side, 2 acyl side, 3 side chain; linkers in the order of their positions; H or OH if unused. Positions of bridges follow the written chain, without caps; N, C: chain ends. Non-standard residues stand in square brackets, D forms with d. Residues, ends and D or L forms follow the SMILES beside them. Adda = CO[C@@H](Cc1ccccc1)[C@@H](C)/C=C(C)/C=C/[C@H](N[*:1])[C@H](C)C(=O)[*:2]; X1 = CC(C)C[C@H](N[*:1])C(=O)C[C@@H](C(=O)O)[C@H](C)C(=O)[*:2]; dAsp(3S-Me) = C[C@H](C(=O)[*:3])[C@@H](N[*:1])C(=O)[*:2]; d(γGlu) = O=C(O)[C@@H](CCC(=O)[*:2])N[*:1]; NMeDha = C=C(NC)C(=O)O

Columns and labels:
Hepatocyte [1] = assay: Cytotoxicity against Wistar rat hepatocytes harboring transporter Oatp1b2 assessed as appearance of polarized cell blebbing at 0.2 uM after 90 mins by differential interference contrast microscopy; type: ADME, cell-based; settings: 1.5 h
NIH3T3 [2] = assay: Induction of apoptosis in Swiss mouse 3T3 cells assessed as appearance of apoptotic morphology at 100 uM injected directly into intact cells after 3 hrs by Hoechst 33342 staining-based fluorescence microscopy in presence of esterase; type: cell-based; settings: nih3t3, 3 h
[3] = Lipophilicity, logD at pI; type: physicochemical; settings: octanol/water
How it was run: (§1)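 In silico estimate under a standard ionic condition (0.1 M Cl⁻, 0.1 M Na⁺/K⁺) at pI and at pH 7.4. pKa was estimated in macro mode at 310 K.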

[4] = Lipophilicity, logD at pH 7.4; type: physicochemical; settings: buffer; how it was run: as §1
[5] = Stability assessed as formation of nodularin-R by HPLC analysis in presence of pig liver esterase; type: ADME; settings: isolated protein
Hepatocyte [6] = assay: Cytotoxicity against Wistar rat hepatocytes harboring transporter Oatp1b2 assessed as appearance of polarized cell blebbing at 60 nM after 90 mins by differential interference contrast microscopy; type: ADME, cell-based; settings: 1.5 h, 0.06 µM
NIH3T3 [7] = assay: Induction of apoptosis in Swiss mouse 3T3 cells up to 120 uM after 3 hrs by Hoechst 33342 staining-based fluorescence microscopy; type: cell-based; settings: nih3t3, 3 h
How it was run: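 Swiss 3T3 mouse fibroblasts kept in RPMI with 10% FCS at 37 °C, 5% CO₂. About 7000 cells per well were exposed to various toxin concentrations for 3 h in fresh serum-free medium. The incubation was stopped with buffered formaldehyde containing Hoechst 33342, and apoptosis was scored by fluorescence and DIC microscopy. Mean ± SEM of three experiments.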

Hepatocyte [8] = assay: Cytotoxicity against Wistar rat hepatocytes harboring transporter Oatp1b2 assessed as appearance of polarized cell blebbing at 80 nM after 90 mins by differential interference contrast microscopy; type: ADME, cell-based; settings: 1.5 h, 0.08 µM
[9] = biological target: Serine/threonine-protein phosphatase 2A catalytic subunit alpha isoform (Oryctolagus cuniculus) (UniProt P67777); assay: Displacement of [125]MC-YR from rabbit skeletal muscle protein phosphatase 2A after 1 hr; type: tissue-based; settings: Muscle tissue
Sequence of Serine/threonine-protein phosphatase 2A catalytic subunit alpha isoform (Oryctolagus cuniculus) (P67777 whole entry, canonical isoform): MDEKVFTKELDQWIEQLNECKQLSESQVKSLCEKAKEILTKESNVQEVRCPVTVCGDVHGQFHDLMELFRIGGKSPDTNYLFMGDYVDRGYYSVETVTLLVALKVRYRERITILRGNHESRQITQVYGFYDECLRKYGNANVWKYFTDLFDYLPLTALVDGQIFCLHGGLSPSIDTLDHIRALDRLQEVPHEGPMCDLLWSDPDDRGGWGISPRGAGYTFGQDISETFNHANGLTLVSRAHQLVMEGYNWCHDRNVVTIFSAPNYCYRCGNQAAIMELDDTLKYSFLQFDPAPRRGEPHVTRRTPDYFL

Hepatocyte [10] = assay: Cytotoxicity against Wistar rat hepatocytes harboring transporter Oatp1b2 assessed as appearance of polarized cell blebbing at 4 uM after 90 mins by differential interference contrast microscopy; type: ADME, cell-based; settings: 1.5 h

C=C1C(=O)N[C@H](C)C(=O)N[C@@H](CC(C)C)C(=O)N[C@@H](C(=O)O)[C@H](C)C(=O)N[C@@H](CCCNC(=N)N)C(=O)N[C@@H](/C=C/C(C)=C/[C@H](C)[C@H](Cc2ccccc2)OC)[C@H](C)C(=O)N[C@@H](C(=O)O)CCC(=O)N1C [MICROCYSTIN-LR] (R[Adda][d(γGlu)][NMeDha][dA]L[dAsp(3S-Me)]-OH; lactam N-7)
Activity (Hepatocyte [1]): Toxic | Activity (NIH3T3 [2]): Toxic

C/C=C1/NC(=O)CC[C@H](C(=O)OCOC(=O)CC)NC(=O)[C@@H](C)[C@H](/C=C/C(C)=C/[C@H](C)[C@H](Cc2ccccc2)OC)NC(=O)[C@H](CCCNC(=N)N)NC(=O)[C@@H](C)[C@H](C(=O)OCOC(=O)CC)NC1=O
logD [3]: 1.6 | logD ([4]; read-out: logD): -0.7 | Stability [5]: Unstable | Activity (NIH3T3 [2]): Toxic | Activity (Hepatocyte [6]): Toxic | Activity (NIH3T3 [7]): < 20%

C/C=C1/C(=O)N[C@@H](C(=O)O)[C@H](C)C(=O)N[C@@H](CCCNC(=N)N)C(=O)N[C@@H](/C=C/C(C)=C/[C@H](C)[C@H](Cc2ccccc2)OC)[C@H](C)C(=O)N[C@@H](C(=O)O)CCC(=O)N1C [NODULARIN]
logD [3]: -3.1 | Activity (NIH3T3 [2]): Toxic | Activity (Hepatocyte [8]): Toxic

C/C=C1/NC(=O)CC[C@H](C(=O)OCOC(C)=O)NC(=O)[C@@H](C)[C@H](/C=C/C(C)=C/[C@H](C)[C@H](Cc2ccccc2)OC)NC(=O)[C@H](CCCNC(=N)N)NC(=O)[C@@H](C)[C@H](C(=O)OCOC(C)=O)NC1=O
logD [3]: 0.4 | logD ([4]; read-out: logD): -2 | Stability [5]: Unstable | Activity (NIH3T3 [2]): Toxic | Activity [9]: inactive | Activity (Hepatocyte [6]): Toxic | Activity (NIH3T3 [7]): < 20%

C=C1C(=O)N[C@H](C)C(=O)N[C@@H](CC(C)C)C(=O)C[C@@H](C(=O)O)[C@H](C)C(=O)N[C@@H](C)C(=O)N[C@@H](/C=C/C(C)=C/[C@H](C)[C@H](Cc2ccccc2)OC)[C@H](C)C(=O)N[C@@H](C(=O)O)CCC(=O)N1C [MICROCYSTIN-LA] ([NMeDha][dA][X1]A[Adda][dE]-OH; lactam N-6)
logD [3]: 0.3

C/C=C1/NC(=O)CC[C@H](C(=O)O)NC(=O)[C@@H](C)[C@H](/C=C/C(C)=C/[C@H](C)[C@H](Cc2ccccc2)OC)NC(=O)[C@H](CCC/N=C2/N=C(c3ccccc3)C(O)N2)NC(=O)[C@@H](C)[C@H](C(=O)O)NC1=O (some centres undefined)
logD [3]: -1.4 | logD [4]: -4.8 | Activity (NIH3T3 [2]): Toxic | Activity (NIH3T3 [7]): < 20% | Activity (Hepatocyte [10]): Toxic
